Compound activity as filed in PubChem BioAssay.
Hsp70 activator = Hsp70 transcriptional activators, primary screen, cell-based, HeLa, Hsp70 promoter luciferase, luminescence, 10 µM; HeLa Hsp70 promoter luciferase reporter; scaled: vehicle 0, proteasome-inhibitor control 100%; activation, % at 10 µM; 200,000 tested, 0.04% active;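 active = activation above the mean across all tested compounds plus 3 SD, cutoff set per campaign, cut at about 5.5% in these data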;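 also: 100% = MG132 at 30 µM as the positive control and 0% = DMSO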
HSF1 inh = HSF1 inhibitors in luciferase reporter cells, primary screen, cell-based, NIH3T3, luminescence | AID 2098, 2009 | NIH3T3-HGL HSE-luciferase, MG132-induced, luminescence 8 h; active compounds read low | activity change, negative = inhibition, % at 7.5 µM (by protocol) | 300,000 tested, 0.77% active;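 active = more than half of replicate wells show activity change below -50%, luminescence cut by over half; inconclusive = some wells, but at most half, below -50%; inactive = no replicate well below -50%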;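 also: luciferase reports HSF-1 transcriptional activity via heat shock element; 0% = median of DMSO wells and -100% = zero luminescence signal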
T cruzi repl = inhibitors of intracellular T. cruzi growth, primary screen, luminescence, NIH3T3 host cells; T. cruzi beta-gal in NIH3T3, 90 h; inhibition, % (test concentration not listed); 300,000 tested, 1.4% active;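 active = mean inhibition across valid replicates above about 55%, limit read from the data; inconclusive = mean below that limit but half or more replicates reach it; inactive = mean below it, under half of replicates reach it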;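 also: signal also drops with host cell toxicity which is not excluded here; 0% = plate median of DMSO wells and 100% = zero luminescence signal; higher percent means less beta-gal luminescence so fewer parasites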
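compound dosing = single 50 nL compound addition per well in DMSO | material = NIH/3T3 host cells with β-galactosidase reporter T. cruzi | input = 5,000 host fibroblasts per well | timing = ≥90 h infection period, 3 h prior cell attachment | read-out basis = percent inhibition of parasite-derived β-gal signal | detection = GalScreen β-gal luminescence, detergent lysis, 60 min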
HSF-1 act = HSF-1 activators, primary screen, NIH3T3-HGL cells, MG132 stress, luminescence, single point; activation, % at 9 µM; AID 504408, 2011; NIH3T3-HGL HSF-1 luciferase reporter, 8 h; 100% = twice DMSO control signal; 300,000 tested, 1.7% active;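 active = mean replicate activation of at least 50% with a set share of replicates each reaching 50%; inconclusive = only one of those two conditions met; inactive = mean below 50% and too few replicates reaching it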;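 also: 0% = median of the neutral control wells and 100% = twice that signal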
L major viab = Leishmania major promastigote growth inhibition, primary screen | Leishmania major promastigotes, resazurin fluorescence viability | inhibition, % at 10 µM | 200,000 tested, 9% active; in the data active = inhibition above about 50%;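 also: promastigotes grown with compound for 44 hours at 28 °C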
Numbers without * were called inactive; ? = inconclusive; · = not tested or not shown. The sample as a whole holds a higher share of hits than the screen did.

SMILES	Hsp70 activator	HSF1 inh	T cruzi repl	HSF-1 act	L major viab
CCCOc1ccc(-c2c(=O)n(OCC(=O)OCC)c3ccccc3[n+]2[O-])cc1	·	34.0	-6.8	55.9*	·
Cc1cc(C)c(S(=O)(=O)Nc2ccc(N(C)C)cc2)c(C)c1-n1cnnn1	·	-65.1*	17.8	-69.7	·
Cc1cccc(CSCCNC(=O)c2ccc(CN3CCOCC3)cc2)c1	-0.6	-2.9	9.1	7.3	85.8*
COC(=O)c1c(NC(=O)c2cccnc2Cl)sc(C(=O)N(C)C)c1C	-0.3	-8.8	11.0	14.0	-1.2
O=C(Oc1ccc2ccc(=O)oc2c1)c1ccco1	·	11.9	63.6*	8.8	·
CCOc1ccc(NC(=O)CSc2nnc(-c3cc(C)[nH]n3)n2N)cc1	·	-1.2	14.7	13.4	·
COc1ccc2cc(/C=N/NC(=O)c3ccc(CN(c4cccc(Cl)c4Cl)S(C)(=O)=O)cc3)c(Cl)nc2c1	0.1	1.4	47.7	-7.9	80.5*
CC(C)n1c(CSCc2ccc(Cl)cc2Cl)n[nH]c1=S	0.0	3.3	11.9	7.6	6.3
O=C1CC(c2ccco2)CC(O)=C1C=Nc1ccc(Br)cc1 (stereo not given)	0.2	43.8	-10.5	41.5	-4.0
CCOc1ccc(S(=O)(=O)Nc2cc(SCC(=O)O)c(O)c3ccccc23)cc1	·	2.5	18.5	-7.4	·
COc1ccc(C(=O)/C=C/c2ccc(OCc3ccccc3)cc2)cc1CSCC(=O)O	·	15.7	-3.7	55.4*	·
O=C(NC(=S)Nc1ccccc1N1CCCC1)c1ccccc1[N+](=O)[O-]	-0.5	2.1	7.3	18.8	12.2
CNS(=O)(=O)c1cc(C(=O)OCC(=O)NC2CCCc3ccccc32)ccc1Cl (stereo not given)	1.6	-8.0	-2.0	4.7	-7.5
O=C(N/N=C/c1ccc(Cl)s1)c1ccccc1[N+](=O)[O-]	·	0.9	-15.0	10.1	·
CCN(CC)CCNc1cc(C)c(C#N)c2nc3ccccc3n12	·	-4.8	56.7*	3.2	·
COc1ccc(OC)c(-n2c(SCC(=O)Nc3cc(C)on3)nnc2-c2c[nH]c3ccccc23)c1	0.0	-1.0	5.8	-12.3	99.8*
O=C(c1ccccc1)c1ccc(OCCCCN2CCCCC2)cc1	-0.3	-8.2	20.2	3.7	97.7*
CCCOc1ccc(C(=O)NC2CCSc3ccccc32)cc1 (stereo not given)	·	-7.0	-6.4	-16.0	·
Cn1c(C(=O)O)c(CC(=O)Nc2ccc3c(c2)OCCO3)c2ccccc21	-0.1	-65.6*	-9.3	-68.5	-4.5
COc1ccc(C(F)(F)F)cc1N/C=C/c1nnnn1-c1ccc2ccccc2c1	·	3.7	-2.2	2.4	·
O=C(NCC1CCCO1)C1CCCN(S(=O)(=O)c2ccc(Cl)cc2)C1 (stereo not given)	·	-5.4	-15.1	-10.0	·
COc1cccc(CC(NC(C)=O)C(=O)NC2CCN(C(=O)C3CCCCC3)CC2)c1OC (stereo not given)	·	-3.6	-11.9	3.9	·
N#CCCn1nc(-c2ccc(Br)cc2)cc1Nc1ccccc1NC(=O)C(F)(F)F	-0.2	-8.2	-0.6	-7.9	69.1*
CCOc1ccccc1CN1CCN(S(=O)(=O)CC)CC1	-0.2	-17.0	-0.9	-35.2	82.0*
CCOC(=O)c1c(NC(=O)C(C)N2CCN(S(=O)(=O)c3cccs3)CC2)sc2c1CCC(C)C2 (stereo not given)	-0.3	-2.1	-1.0	-9.0	4.2
SMILES	Hsp70 activator	HSF1 inh	T cruzi repl	HSF-1 act	L major viab
N#C/C(=C/c1ccc(CNS(=O)(=O)c2ccccc2)o1)C(=O)NCc1ccccc1	-0.5	-7.7	-2.3	-0.8	4.0
CC1=NN(C(N)=S)C(=O)C1N=Nc1ccc([N+](=O)[O-])cc1 (stereo not given)	·	25.5	-6.5	20.9	·
COc1cccc(CNC(=O)CSc2ccc(-c3ccncc3)nn2)c1	0.3	-4.5	-2.8	1.7	88.9*
Cc1ccc(OCc2ccc(-c3ccccc3)cc2)c([N+](=O)[O-])n1	·	15.5	5.2	23.2	·
CN(C)CCNS(=O)(=O)c1ccc(N2CCN(c3ccc(F)cc3)CC2)c([N+](=O)[O-])c1	-0.3	3.5	52.3	1.1	97.5*
O=C(CNC(=O)c1ccccc1Cl)N/N=C/c1ccc([N+](=O)[O-])s1	-0.1	29.1	49.6	28.5	99.1*
Nc1ccc(NC(=O)c2cccs2)cc1	-0.1	-0.9	-6.3	3.7	-0.8
COc1ccc(-c2[nH]c(-c3ccc(F)cc3)nc2SCC(=O)NC2CCCC2)cc1	0.0	11.0	19.0	29.4	76.5*
C=CCNc1nc(N2CCCC2)nc2ccccc12	-0.3	-6.3	27.1	-25.8	99.7*
CN(C)CCCN(C(=O)CCc1ccccc1)c1nc2c(F)cccc2s1	-0.1	-1.5	58.4*	-4.4	40.7
COc1cccc(-c2cc3nc4c(c(NCC(C)(C)CN(C)C)n3n2)CCCC4)c1	-0.1	?	60.8*	-55.9	77.2*
CCc1c(C)nc2cc(-c3ccc(OC)cc3)[nH]n2c1=O	0.2	5.4	4.8	23.2	58.4*
O=C(COc1ccccc1[N+](=O)[O-])Nc1ccc(NC(=O)c2cc3ccccc3o2)cc1	-0.1	-26.9	18.4	-27.5	1.9
C=CCNC(=S)N1CCN(Cc2ccccc2)CC1	0.4	-4.3	-9.2	-1.4	-6.0
CCOc1ccc(NC(=O)C(C)Oc2ccccc2C(=O)Nc2ccc(C)c(Cl)c2)cc1 (stereo not given)	0.0	4.8	72.0*	11.7	39.3
CC(C)(C)c1ccc(S(=O)(=O)Nc2ccc(Cc3ccncc3)cc2)cc1	-0.1	10.1	24.9	26.3	88.0*
COC(=O)c1ccccc1NC(=O)CN(c1cc(OC)ccc1OC)S(C)(=O)=O	0.4	3.4	15.0	2.2	9.8
Cc1noc(C)c1S(=O)(=O)Nc1ccc(C(=O)N2CCCCC2)cc1	-0.3	-7.8	-15.8	1.8	-4.9
COc1cc2ccccc2cc1C(=O)Nc1ccc(Cc2ccncc2)cc1	0.2	-0.7	61.7*	9.2	98.9*
O=C1COc2ccc(C(=O)COC(=O)CNC(=O)C3CCCCC3)cc2N1	-0.2	-7.3	-7.6	-19.8	-7.1
CCN(CC)c1cc(C)c2cc(NC(=O)c3cccs3)ccc2n1	0.0	17.2	27.6	37.1	23.7
CN(C)CCCN(C(=O)CCOc1ccccc1)c1nc2c(F)cccc2s1	-0.2	1.3	58.5*	-0.5	50.3*
CCOC(=O)C(=O)c1csc(NC(=O)COc2ccc(N(C)S(=O)(=O)c3ccc(F)cc3)cc2)n1	-0.1	-1.3	-2.0	-7.8	-10.5
C=CCc1c(C)nc(C)nc1N/N=C/c1ccccc1O	-0.3	-1.5	-8.5	-1.4	98.8*
Cc1ccc(-n2ncc3c2CC(C)(C)CC3NC(=O)CCc2ccc(=O)[nH]n2)cc1 (stereo not given)	·	-4.9	-7.5	-12.1	·
Cc1ccc2nc(SCC(=O)N3CCC(C)CC3)nc(=O)n2c1	·	1.3	-6.0	4.4	·
CCOC(=O)c1c(N)n(C2CC(C)(C)NC(C)(C)C2)c2nc3ccccc3nc12	-0.2	4.0	40.4	-2.6	83.3*
CC/C(=N/NC(=O)c1ccccc1O)c1c(C)[nH]n(-c2ccccc2)c1=O	·	0.9	-10.6	14.5	·
Cc1cc(C)c(S(=O)(=O)NCC(c2ccco2)N2CCc3ccccc3C2)c(C)c1 (stereo not given)	·	-1.1	37.3	2.1	·
